Assay results taken from PMC10515597 (ACS Omega, 2023).
Where a SMILES comes first, the peptide text is derived from it. Bridges are numbered along the chain shown (N, C = ends). Roman numbers before positions name the chains, in order. The star is where a group is joined. X2 = O=C(N=C(NCc1ccc(C(=O)*)cc1)Nc1ccc(Br)cc1)c1ccccc1

Columns and labels:
[1] = tested on: L. amazonensis intracellular amastigotes; assay: Antiamastigote activity in infected macrophages; type: cell-based, Leishmania amazonensis; details: 24 h; for IC50: Leishmania amazonensis, Macrophage, read-out: IC50 amastigote
How it was run: (§1)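 Swiss mouse peritoneal macrophages (3 × 10⁵ cells mL⁻¹, complete RPMI-1640) adhered on coverslips for 4 h at 37 °C, 5% CO₂. They were infected 18 h with stationary-phase L. amazonensis promastigotes (MPRO/BR/1972/M1841-LV-79) at 10:1 and washed. Test compound (0.02–10 μM) was added for 24 h. Giemsa-stained cells were counted for infection index (% infected cells × parasites per infected cell). IC50 by nonlinear regression. Duplicates, three independent experiments.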

[2] = tested on: L. amazonensis promastigotes; assay: Antipromastigote assay, viable promastigotes counted with trypan blue; type: cell-based; details: Leishmania amazonensis, 72 h, read-out: IC50 promastigote
How it was run: (§2)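 Promastigotes were grown at 28 °C to mid-log phase: L. amazonensis (MPRO/BR/1972/M1841-LV-79) in LIT medium, L. mexicana (MNYC/BZ/62/M379) in Schneider's medium with 10% heat-inactivated FBS. Exponential-phase cells were plated at 1 × 10⁷ mL⁻¹ with test compound 1.28–100 μM. After 72 h, viable promastigotes were counted by trypan blue in a Neubauer chamber. Duplicates, three independent experiments.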

[3] = tested on: Leishmania amazonensis amastigotes; details: read-out: IC50-ama; L. amazonensis amastigotes ref 28; cited from earlier work
[4] = tested on: L. mexicana intracellular amastigotes; assay: Antiamastigote activity in infected macrophages; type: cell-based; details: Leishmania mexicana, Macrophage, 48 h, read-out: IC50 amastigote
How it was run: as §1, with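 “8” for “18”, “mexicana” for “amazonensis”, “(MNYC/BZ/62/M379)” for “(MPRO/BR/1972/M1841-LV-79)”, “48” for “24”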

[5] = tested on: L. mexicana promastigotes; assay: Antipromastigote assay, viable promastigotes counted with trypan blue; type: cell-based; details: Leishmania mexicana, read-out: IC50 promastigote
How it was run: as §2

[6] = Cytotoxic activity, MTT colorimetric method; type: cell-based, Swiss mice; details: Swiss, mouse, murine peritoneal macrophages

SMILES	infection rate, fold lower than untreated cells and Amph B ([1]; L. amazonensis, at the tested concentrations (10 and 5 μM))	IC50 [2] [µM]	IC50 [1] [µM]	IC50 [3] [µM]	IC50 [4] [µM]	IC50 [5] [µM]	CC50 [6] [µM]
CC(C)C[C@H](NC(=O)[C@H](Cc1c[nH]cn1)NC(=O)[C@H](Cc1ccc(O)cc1)NC(=O)[C@H](CCCNC(=N)N)NC(=O)[C@H](Cc1ccc(O)cc1)NC(=O)[C@H](CCCCN)NC(=O)[C@@H](N)CCCCN)C(=O)N[C@@H](CCCCN)C(=O)N1CCC[C@H]1C(=O)N[C@@H](Cc1ccccc1)C(=O)NCCCC[C@H](NC(=O)[C@H](Cc1ccccc1)NC(=O)[C@@H]1CCCN1C(=O)[C@H](CCCCN)NC(=O)[C@H](CC(C)C)NC(=O)[C@H](Cc1c[nH]cn1)NC(=O)[C@H](Cc1ccc(O)cc1)NC(=O)[C@H](CCCNC(=N)N)NC(=O)[C@H](Cc1ccc(O)cc1)NC(=O)[C@H](CCCCN)NC(=O)[C@H](CCCCN)NC(=O)c1ccc(CNC(=NC(=O)c2ccccc2)Nc2ccc(Br)cc2)cc1)C(N)=O [(GVL1)-p-Bt] (I: X2-KKYRYHLKPFK-NH2 / II: H-KKYRYHLKPF; amide I:11-II:C)	3–4 fold						
C[C@@H]1[C@H](O)[C@@H](C)/C=C/C=C/C=C/C=C/C=C/C=C/C=C/[C@H](O[C@@H]2O[C@H](C)[C@@H](O)[C@H](N)[C@@H]2O)C[C@@H]2O[C@](O)(C[C@@H](O)C[C@@H](O)[C@H](O)CC[C@@H](O)C[C@@H](O)CC(=O)O[C@H]1C)C[C@H](O)[C@H]2C(=O)O [Amph B, amphotericin B]		0.7 ± 0.2	0.63 ± 0.02	4.9	0.73 ± 0.2	0.45 ± 1.2	
O=C(O)c1ccc(CN/C(=N/C(=O)c2ccccc2)Nc2ccc(Br)cc2)cc1 [GVL1, (Z)-4-((2-benzoyl-3-(4-bromophenyl)guanidino)methyl) benzoic acid]		34.4 ± 0.1	8.9 ± 1.41		7.5 ± 3.53	51.8 ± 0.1	
O=C(NC(=Nc1ccc(Br)cc1)NCc1ccccc1)c1ccccc1 [LQOF-G2, N-benzoyl-N′-benzyl-N″(4-bromophenyl)guanidine]		19.6 ± 0.2	5.6 ± 2.5	5.6			737.9 ± 1.4
